One test relates to HEL. Description: Cytotoxicity against human HEL cells assessed as reduction in cell viability incubated for 48 hrs by MTT assay. It counts as functional, cell-based. The method in brief:
(§1)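 MTT viability after 48 h exposure. Cells (1×10^4/well) were allowed 24 h at 37 °C before dosing. Leukemia lines were grown in RPMI and breast lines in high-glucose DMEM, each with 5% FBS under 5% CO2. MTT was added for 4 h, formazan dissolved in DMSO, and absorbance read at 490 nm. Triplicate wells; values averaged over at least 3 independent experiments.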
In general terms: Tetrazolium dyes change colour on reduction, which living cells bring about.

The test system of a further test is K562. Description: Cytotoxicity against human K562 cells assessed as reduction in cell viability incubated for 48 hrs by MTT assay. It counts as functional, cell-based. The settings on record: K562, 48 h. The method in brief: as §1
Another test deals with MDA-MB-231. Put plainly: Cytotoxicity against human MDA-MB-231 cells assessed as reduction in cell viability incubated for 48 hrs by MTT assay. It counts as functional, cell-based. The conditions noted are these: MDA-MB-231, 48 h. In outline:
as §1

Another test has as its system MCF7. Put plainly: Cytotoxicity against human MCF-7 cells assessed as reduction in cell viability incubated for 48 hrs by MTT assay. The settings on record: MCF7, 48 h. It is filed as functional, cell-based. The method in brief:
as §1

The nature of test [1]: Inhibition of AKT (unknown origin) by ELISA assay. Details: species or system Homo sapiens. In outline:
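Akt kinase activity kit run per the manufacturer's protocol. Akt source was lysate of compound-treated human leukemia HEL cells, purified on a Mono Q anion-exchange column before the kinase measurement. HEL cells were grown in RPMI with 5% FBS at 37 °C and 5% CO2. The value is reported as an IC50.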
In general terms: In an ELISA, binding on a coated surface is turned into a signal by an enzyme label.

Broadly, the IC50 is the concentration needed to halve the response being measured. With `CCN(CC)C(=O)Oc1c(OC)cc2c3c1Oc1cc4c(cc1OC)CCN(C)[C@H]4Cc1ccc(cc1)Oc1cc(ccc1OC)C[C@@H]3N(C)CC2`, the IC50 with HEL was 2.98 µM; in the test with K562, 3.74 µM; in the test with MDA-MB-231 it was 9.04 µM; in the test on MCF7, 23.7 µM.
As to `C=CC(=O)Oc1c(OC)cc2c3c1Oc1cc4c(cc1OC)CCN(C)[C@H]4Cc1ccc(cc1)Oc1cc(ccc1OC)C[C@@H]3N(C)CC2`, the IC50 came out at 4.27 µM in the test on HEL, 6.77 µM with K562, 5.03 µM in the test with MDA-MB-231 and 7.28 µM in the test on MCF7.
For `CCCCCC(=O)Oc1c(OC)cc2c3c1Oc1cc4c(cc1OC)CCN(C)[C@H]4Cc1ccc(cc1)Oc1cc(ccc1OC)C[C@@H]3N(C)CC2`, the IC50 amounted to 21 µM in the test on HEL, 13.3 µM in the test with K562, 11.3 µM in the test with MDA-MB-231 and 12 µM in the test with MCF7.
Consider `COc1ccc2cc1Oc1ccc(cc1)C[C@H]1c3cc(c(OC)cc3CCN1C)Oc1c(OC(=O)/C=C/c3ccccc3)c(OC)cc3c1[C@H](C2)N(C)CC3`, for which the IC50 was determined as 10.2 µM in the test on HEL, 9.43 µM in the test with K562, 7.9 µM in the test on MDA-MB-231 and 16.1 µM with MCF7.
Turning to `COc1ccc2cc1Oc1ccc(cc1)C[C@H]1c3cc(c(OC)cc3CCN1C)Oc1c(O)c(OC)cc3c1[C@H](C2)N(C)CC3` [FANGCHINOLINE], the IC50 is 22.7 µM in the test with HEL; 5.94 µM in the test with K562; 58.6 µM in the test with MDA-MB-231; 17.4 µM with MCF7; above 20 µM in test [1].
Turning to `COc1ccc2cc1Oc1ccc(cc1)C[C@H]1c3cc(c(OC)cc3CCN1C)Oc1c(OC(=O)c3ccc(Cl)cc3)c(OC)cc3c1[C@H](C2)N(C)CC3`, the IC50 in the test with HEL stood at 2.81 µM; in the test with K562, 2.8 µM; with MDA-MB-231, 7.55 µM; in the test on MCF7 it was 8.63 µM.
Regarding `COc1ccc2cc1Oc1ccc(cc1)C[C@H]1c3cc(c(OC)cc3CCN1C)Oc1c(OC(=O)C3CC3)c(OC)cc3c1[C@H](C2)N(C)CC3`, the IC50 with HEL was 21.3 µM; with K562, 17.5 µM; in the test with MDA-MB-231, 13.5 µM; with MCF7, above 100 µM.
For `COc1ccc2cc1Oc1ccc(cc1)C[C@H]1c3cc(c(OC)cc3CCN1C)Oc1c(OC(=O)C=C(C)C)c(OC)cc3c1[C@H](C2)N(C)CC3`, the IC50 in the test on HEL is 5.16 µM; in the test with K562, 5.39 µM; in the test on MDA-MB-231 it was 10.3 µM; with MCF7 it was above 100 µM.
The like results for `COc1ccc2cc1Oc1ccc(cc1)C[C@H]1c3cc(c(OC)cc3CCN1C)Oc1c(OC(=O)c3cccc4ccccc34)c(OC)cc3c1[C@H](C2)N(C)CC3` were, in that order, 3.46 µM, 4.59 µM, 16.5 µM and 8.19 µM.
Take `CC[C@]1(O)C[C@@H]2CN(CCc3c([nH]c4ccccc34)[C@@](C(=O)OC)(c3cc4c(cc3OC)N(C)[C@H]3[C@@](O)(C(=O)OC)[C@H](OC(C)=O)[C@]5(CC)C=CCN6CC[C@]43[C@@H]65)C2)C1` [VINBLASTINE]: the IC50 in the test on HEL came out at 16 µM; in the test with K562, 9.49 µM; in the test on MDA-MB-231, 17.7 µM; with MCF7, 37.5 µM.
`COc1ccc2cc1Oc1ccc(cc1)C[C@H]1c3cc(c(OC)cc3CCN1C)Oc1c(OC(=O)c3ccc(Br)cc3)c(OC)cc3c1[C@H](C2)N(C)CC3`: the half-maximal inhibitory concentration (IC50) came out at 2.31 µM with HEL, 3.06 µM with K562, 5.58 µM in the test on MDA-MB-231 and 6.84 µM in the test on MCF7.
With `COc1ccc2cc1Oc1ccc(cc1)C[C@H]1c3cc(c(OC)cc3CCN1C)Oc1c(OC)c(OC)cc3c1[C@H](C2)N(C)CC3` [FANCHININ], the IC50 was found to be 19.7 µM in the test with HEL, 6.43 µM with K562, 18.4 µM with MDA-MB-231 and 19.6 µM with MCF7.
As for `COc1ccc2cc1Oc1ccc(cc1)C[C@H]1c3cc(c(OC)cc3CCN1C)Oc1c(OC(=O)C(Cl)(Cl)Cl)c(OC)cc3c1[C@H](C2)N(C)CC3`, the IC50 came to 3.54 µM in the test on HEL, 3.3 µM with K562, 4.05 µM in the test with MDA-MB-231 and 7.14 µM in the test with MCF7.
Consider `COc1ccc2cc1Oc1ccc(cc1)C[C@H]1c3cc(c(OC)cc3CCN1C)Oc1c(OC(=O)N3CCCOC3)c(OC)cc3c1[C@H](C2)N(C)CC3`, for which the IC50 is 40.2 µM with HEL, 15.9 µM in the test on K562, 15.1 µM in the test on MDA-MB-231 and 25.2 µM in the test on MCF7.
Turning to `CCN(C)C(=O)Oc1c(OC)cc2c3c1Oc1cc4c(cc1OC)CCN(C)[C@H]4Cc1ccc(cc1)Oc1cc(ccc1OC)C[C@@H]3N(C)CC2`, the IC50 was determined as 3.46 µM with HEL, 5.89 µM in the test with K562, 9.89 µM in the test with MDA-MB-231 and 20.6 µM with MCF7.
The like results for `COc1ccc2cc1Oc1ccc(cc1)C[C@H]1c3cc(c(OC)cc3CCN1C)Oc1c(OC(=O)CBr)c(OC)cc3c1[C@H](C2)N(C)CC3` were, in that order, 25.9 µM, 14.3 µM, 17.8 µM and 22.1 µM.
The like results for `COc1ccc2cc1Oc1ccc(cc1)C[C@H]1c3cc(c(OC)cc3CCN1C)Oc1c(OC(=O)CCCl)c(OC)cc3c1[C@H](C2)N(C)CC3` were, in that order, 4.84 µM, 6.47 µM, 9.47 µM and 18.8 µM.
On to `COc1ccc2cc1Oc1ccc(cc1)C[C@H]1c3cc(c(OC)cc3CCN1C)Oc1c(OC(=O)c3ccccc3Cl)c(OC)cc3c1[C@H](C2)N(C)CC3`, for which the IC50 was found to be 3.22 µM in the test with HEL, 3.58 µM with K562, 5.41 µM in the test with MDA-MB-231 and 6.26 µM in the test with MCF7.
For `COc1ccc2cc1Oc1ccc(cc1)C[C@H]1c3cc(c(OC)cc3CCN1C)Oc1c(OC(=O)N3c4ccccc4Sc4ccccc43)c(OC)cc3c1[C@H](C2)N(C)CC3`, the IC50 was 17.6 µM with HEL, 12.4 µM with K562, 10.1 µM in the test on MDA-MB-231 and 20.7 µM with MCF7.
`COc1ccc2cc1Oc1ccc(cc1)C[C@H]1c3cc(c(OC)cc3CCN1C)Oc1c(OC(=O)c3ccc(Cl)c(Cl)c3)c(OC)cc3c1[C@H](C2)N(C)CC3`: the IC50 in the test on HEL worked out at 4.56 µM; with K562 it was 8.52 µM; with MDA-MB-231, 18.3 µM; in the test on MCF7, 10.8 µM.
Turning to `COc1ccc2cc1Oc1ccc(cc1)C[C@H]1c3cc(c(OC)cc3CCN1C)Oc1c(OC(=O)C(C)(C)C)c(OC)cc3c1[C@H](C2)N(C)CC3`, the IC50 in the test with HEL is 3.73 µM; with K562, 4.03 µM; with MDA-MB-231, 8.56 µM; with MCF7, 7.69 µM.
As for `COc1ccc2cc1Oc1ccc(cc1)C[C@H]1c3cc(c(OC)cc3CCN1C)Oc1c(OC(=O)c3ccc(Cl)cc3Cl)c(OC)cc3c1[C@H](C2)N(C)CC3`, the IC50 in the test on HEL was 10.2 µM; in the test with K562, 6.11 µM; in the test on MDA-MB-231 it was 28 µM; in the test with MCF7, above 100 µM.
As for `COc1ccc2cc1Oc1ccc(cc1)C[C@H]1c3cc(c(OC)cc3CCN1C)Oc1c(OC(=O)c3cccc(Cl)c3)c(OC)cc3c1[C@H](C2)N(C)CC3`, the 50% inhibitory concentration (IC50) was determined as 4.26 µM in the test with HEL, 3.79 µM in the test with K562, 8.03 µM in the test on MDA-MB-231 and 4.42 µM in the test on MCF7.
Take `COc1ccc2cc1Oc1ccc(cc1)C[C@H]1c3cc(c(OC)cc3CCN1C)Oc1c(OC(=O)c3c(Cl)cc(Cl)cc3Cl)c(OC)cc3c1[C@H](C2)N(C)CC3`: the IC50 with HEL worked out at 7.65 µM; in the test with K562, 7.6 µM; in the test on MDA-MB-231, 23 µM; with MCF7, 18.2 µM.
On to `COc1ccc2cc1Oc1ccc(cc1)C[C@H]1c3cc(c(OC)cc3CCN1C)Oc1c(OC(=O)CCCCl)c(OC)cc3c1[C@H](C2)N(C)CC3`, for which the IC50 in the test on HEL was determined as 7.86 µM; in the test on K562 it was 6.55 µM; in the test with MDA-MB-231, 8.68 µM; in the test on MCF7, 12.4 µM.
For `C=CCCCCCCCCC(=O)Oc1c(OC)cc2c3c1Oc1cc4c(cc1OC)CCN(C)[C@H]4Cc1ccc(cc1)Oc1cc(ccc1OC)C[C@@H]3N(C)CC2` the same measures were 15.7 µM, 10.4 µM, 13 µM and 8.57 µM.
On to `COc1ccc2cc1Oc1ccc(cc1)C[C@H]1c3cc(c(OC)cc3CCN1C)Oc1c(OC(=O)CCl)c(OC)cc3c1[C@H](C2)N(C)CC3`, for which the IC50 in the test on HEL stood at 10.8 µM; in the test on K562, 12.3 µM; in the test with MDA-MB-231, 10 µM; in the test on MCF7 it was 30.1 µM.

The values above are taken from ChEMBL document CHEMBL4680131, “Fangchinoline derivatives induce cell cycle arrest and apoptosis in human leukemia cell lines via suppression of the PI3K/AKT and MAPK signaling pathway” (Eur J Med Chem, 2020).
